An excerpt weighted towards active compounds, which were near 1.5% of everything screened.
CXCR6 inh: CXCR6 receptor inhibitors, primary screen, cell-based, beta-arrestin, luminescence, CHO-K1 PathHunter, 1536-well; inhibition, % at 20 µM; C-X-C chemokine receptor type 6 (Homo sapiens), O00574; actives 0.36% (n = 360,000); in the data active = inhibition above about 34%, passing the limit was not always enough;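 also: antagonist mode with CXCL16 agonist at 10 nM final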
APJ agonist: agonists of human apelin receptor APJ, primary screen, CHO-K1 cells, PathHunter beta-arrestin, luminescence; P35414; 0% DMSO wells, 100% apelin; activation, % at 20 µM; actives 0.11% (n = 330,000);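 active = activation more than six SD over the plate average, tested at 20 µM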
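Test system: CHO-K1 APJ beta-arrestin complementation cell line. Amount: cell density 1000 per well. Controls: DMSO negative, 10 nM Apelin-13 positive. Signal: luminescent beta-gal fragment complementation, chemiluminescent substrate. Read-out basis: agonist-driven arrestin binding to APJ. Timing: compound stimulation 90 min at 25 °C, detection 60 min.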
APJ antagonist: antagonists of human apelin receptor APJ, primary screen, CHO-K1 cells, beta-arrestin complementation, luminescence; P35414; inhibition, % at 20 µM; actives 0.32% (n = 330,000);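 active = inhibition above about 40% at 20 µM, limit read from the data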;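 also: cells challenged with 10 nM apelin-13 agonist together with compound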
CCR6 antagonist: CCR6 receptor antagonists, primary screen, cell-based, CHO-K1, luminescence, beta-arrestin, uHTS; AID 493098, 2011; CHO-K1 CCR6 PathHunter beta-arrestin, CCL20-stimulated; inhibition, % at 20 µM; actives 0.49% (n = 340,000);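 active = compounds whose inhibition of the agonist-driven luminescence signal at 20 µM reaches about 50%, limit read from the data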;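 also: cells stimulated with CCL20 at 14 nM final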
Target sequence (P51684 whole entry, looked up): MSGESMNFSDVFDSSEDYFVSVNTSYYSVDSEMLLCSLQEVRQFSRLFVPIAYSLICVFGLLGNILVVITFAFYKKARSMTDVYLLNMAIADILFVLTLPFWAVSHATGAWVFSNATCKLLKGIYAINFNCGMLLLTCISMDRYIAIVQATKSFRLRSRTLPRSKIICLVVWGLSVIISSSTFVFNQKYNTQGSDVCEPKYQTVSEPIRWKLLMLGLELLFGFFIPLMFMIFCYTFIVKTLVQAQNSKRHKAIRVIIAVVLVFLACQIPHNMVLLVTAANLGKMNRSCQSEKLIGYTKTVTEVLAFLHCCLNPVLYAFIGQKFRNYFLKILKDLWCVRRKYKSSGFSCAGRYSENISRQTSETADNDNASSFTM
EBI2 antag: EBI2 receptor antagonists, beta-arrestin recruitment, primary screen, cell-based, luminescence, 7a,25-OHC stimulation, uHTS | G-protein coupled receptor 183 (Homo sapiens), P32249 | 7a,25-OHC stimulated | inhibition, % at 5 µM | actives 0.81% (n = 360,000); in the data active = inhibition above about 38%;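 also: enzyme fragment complementation signal reports receptor beta-arrestin coupling in cells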
iPSC survival up: enhancers of single-cell hiPSC survival, primary screen, ATPlite luminescence | 100% = ROCK inhibitor wells, 0% = DMSO | survival enhancement, % at 20 µM | actives 0.044% (n = 360,000); in the data active = survival enhancement above about 18%;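 also: cells exposed to compounds for 16 hours before the ATP read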
EBI2 conf: EBI2 antagonist hit retest, beta-arrestin, confirmation, cell-based, single concentration, luminescence, 7a,25-OHC stimulation; inhibition, % at 5 µM; AID 651997, 2013; 7a,25-OHC antagonism; actives 29% (n = 2,400); shares compounds with EBI2 antag;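 active = inhibition of at least 50%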
EBI2 ag: EBI2 agonist activity of antagonist hits, confirmation, counter-screen for EBI2 antagonist project, cell-based, single concentration, agonist mode, luminescence; 2,400 tested, under 10 active; AID 652000, 2013; activation, % at 5 µM; shares compounds with EBI2 antag; EBI2-expressing cells, 60 min; 0% vehicle, 100% 7α,25-dihydroxycholesterol control;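 active = activation of at least 50%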
bGal cs: E. coli beta-galactosidase enzyme inhibition, confirmation, counter-screen for EBI2 antagonist project, biochemical, luminescence, single concentration; purified beta-galactosidase, luminescent Galacton Star, 15 min; shares compounds with EBI2 antag; actives 1% (n = 2,400); inhibition, % at 5 µM; AID 652176, 2013;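 active = replicate-average signal at least 3 plate SD below neutral wells, shown as high inhibition, flagging enzyme-inhibiting false positives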;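 also: higher means stronger loss of beta-gal luminescence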
A number is an active result; – = inactive; · = no result shown.

SMILES	CXCR6 inh	APJ agonist	APJ antagonist	CCR6 antagonist	EBI2 antag	iPSC survival up	EBI2 conf	EBI2 ag	bGal cs
CCCCCCCCN1C(=O)[C@H](CC(=O)NCCC(C)C)C[C@@]2(C(=O)OCC)CCC=C12	·	·	·	·	–	·	·	·	·
C[C@H]1CN=C(N(C)C)N1CCc1ccc(F)cc1	–	–	–	–	–	–	·	·	·
CCCn1c(SCC(=O)Nc2cc(S(=O)(=O)N3CCCCC3)ccc2C)n[nH]c1=O	–	–	–	–	–	–	·	·	·
COc1ccc(-n2c(Cc3cccn3C)nnc2SCC(=O)Nc2cc(Cl)ccc2OC)cc1	–	–	–	–	58	–	–	–	–
CCC(=O)Nc1ccccc1C(=O)N1CCOCC1	–	–	–	–	–	–	·	·	·
COc1ccc2[nH]c3c(c2c1)CCN1C(=O)C(CC(=O)NCc2ccc(OC)c(OC)c2)C[C@H](C(=O)N2CCCCC2)[C@@]31CCc1ccccc1 (stereo partly drawn)	–	·	·	–	–	–	·	·	·
COc1cc(/C=C2\CCC(C)C3=C(c4cc(OC)c(OC)c(OC)c4)C(C#N)=C(N)OC32)cc(OC)c1OC (stereo not drawn)	–	·	·	–	45	–	–	–	–
CCOC(=O)N1CCN(C(=O)CNC2CCCCCCC2)CC1	–	–	–	–	45	–	–	–	–
CC(Sc1nnc(N)s1)C(=O)c1c(N)n(C)c(=O)n(C)c1=O (stereo not drawn)	–	–	–	–	–	–	·	·	·
O=C(Nc1ccccc1F)Nc1ccccc1N1CCCCC1	–	–	–	–	53	–	–	–	–
COc1ccc(/C=N/Nc2ccc(C(=O)O)cc2)c(OC)c1OC	–	–	–	–	–	–	·	·	·
COc1ccc(-c2cn(Cc3cccc(OC)c3)nn2)cc1	–	–	–	–	43	–	–	–	–
CC(=O)Nc1ccc(/C=C/c2nc(-c3ccccc3O)n[nH]2)cc1	–	–	–	–	–	–	·	·	·
COc1cc(OC)cc(-c2c(Sc3ccccc3)c3cc(-c4cnc(OC)nc4)ccc3n2C)c1	–	·	·	·	65.1	–	–	–	–
CCOC(=O)c1cnc2cc(Cl)c(OC)cc2c1NCC1CCCO1 (stereo not drawn)	–	–	–	–	41.4	–	–	–	–
CCOc1ccc(-c2nc(N)ncc2Oc2cccc(OC)c2)c(O)c1	–	–	–	–	47	–	–	–	–
CC1CCN(c2ccc(C(=O)Nc3ccc4c(c3)OCO4)cc2[N+](=O)[O-])CC1	–	–	–	–	–	–	·	·	·
O=C(NCc1ccc(Cl)cc1)N1CCN(Cc2ccccc2)CC1	–	–	–	–	–	–	·	·	·
CCOC(=O)N1CCN(C(=O)/C=C/c2ccc(OC)cc2)CC1	–	–	–	–	90	–	75	–	–
O=C(NCc1cccs1)C(=O)NCC(c1ccco1)N1CCN(c2ccccc2F)CC1 (stereo not drawn)	–	–	–	–	52	–	–	–	–
CC(C)CC(=O)c1c(O)c(C=O)c(O)c2c1O[C@@]1(C)[C@@H](C2)C[C@H]2C[C@@H]1C2(C)C	–	–	–	–	–	–	·	·	·
C=CCNc1nc2cc(-c3cccc(Cl)c3)sc2c(=O)n1C	–	·	·	·	–	–	·	·	·

Assay outcomes as filed in PubChem.
